Test results from ChEMBL document CHEMBL1250499, “Chiral 6-hydroxymethyl-1H,3H-pyrrolo[1,2-c]thiazoles: novel antitumor DNA monoalkylating agents” (Eur J Med Chem, 2010).

Experiments:
Assay type in all cases: functional, cell-based
WiDr [1] = assay: Cytotoxicity against human WiDr cells after 96 hrs by MTT assay
How it was run: (§1)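 Cells grown in DMEM with 10% heat-inactivated FBS, 1% penicillin–streptomycin and 100 μM sodium pyruvate at 37 °C, 5% CO2. Seeded at 50 000 cells/mL, attached overnight, then exposed to successive DMSO dilutions of compound. Proliferation read by MTT colorimetric assay as % inhibition versus DMSO-only controls. IC50 from dose-response curves by exponential decay fit (r2 > 0.9). Duplicates, three independent sets.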

MCF7 [2] = assay: Cytotoxicity against human MCF7 cells after 96 hrs by MTT assay; conditions: MCF7, 96 h; how it was run: as §1
MCF7 [3] = assay: Cytotoxicity against human MCF7 cells after 24 hrs by MTT assay; conditions: MCF7, 24 h; how it was run: as §1
MCF7 [4] = assay: Cytotoxicity against human MCF7 cells after 72 hrs by MTT assay; conditions: MCF7, 72 h; how it was run: as §1
WiDr [5] = assay: Cytotoxicity against human WiDr cells after 72 hrs by MTT assay; how it was run: as §1
A-375 [6] = assay: Cytotoxicity against human A375 cells after 24 hrs by MTT assay; conditions: A-375, 24 h; how it was run: as §1
A-375 [7] = assay: Cytotoxicity against human A375 cells after 72 hrs by MTT assay; conditions: A-375, 72 h; how it was run: as §1
WiDr [8] = assay: Cytotoxicity against human WiDr cells after 24 hrs by MTT assay; how it was run: as §1
MCF7 [9] = assay: Cytotoxicity against human MCF7 cells after 48 hrs by MTT assay; conditions: MCF7, 48 h; how it was run: as §1
A-375 [10] = assay: Cytotoxicity against human A375 cells after 48 hrs by MTT assay; conditions: A-375, 48 h; how it was run: as §1
A-375 [11] = assay: Cytotoxicity against human A375 cells after 96 hrs by MTT assay; conditions: A-375, 96 h; how it was run: as §1
WiDr [12] = assay: Cytotoxicity against human WiDr cells after 48 hrs by MTT assay; how it was run: as §1

Compound	IC50 (WiDr [1])	IC50 (MCF7 [2])	IC50 (MCF7 [3])	IC50 (MCF7 [4])	IC50 (WiDr [5])	IC50 (A-375 [6])	IC50 (A-375 [7])	IC50 (WiDr [8])	IC50 (MCF7 [9])	IC50 (A-375 [10])	IC50 (A-375 [11])	IC50 (WiDr [12])
Cc1cc(CO)c2n1[C@@H](c1ccccc1)SC2	65.1 µM	19.9 µM	110 µM	29.9 µM	63.5 µM	128 µM	62.1 µM	144 µM	63.9 µM	106 µM	45.3 µM	95.3 µM
COC(=O)c1cc2n(c1C)[C@@H](c1ccccc1)SC2	40.9 µM	30.6 µM	128 µM	48.8 µM	44.6 µM	73.5 µM	56.2 µM	54.2 µM	55.5 µM	65.1 µM	40 µM	57.1 µM
Cc1c(CO)c(CO)c2n1[C@@H](c1ccccc1)SC2	3.2 µM	0.6 µM	12.2 µM	1 µM	7.1 µM	97.3 µM	27.2 µM	60 µM	1.9 µM	36.1 µM	16.9 µM	9.1 µM
Cc1c(CO)cc2n1[C@@H](c1ccccc1)SC2	11 µM	1.9 µM	26.4 µM	2.4 µM	15.4 µM	103 µM	62.9 µM	55.5 µM	4.3 µM	69.8 µM	36.8 µM	17.1 µM
Cc1c(COC(=O)NCc2ccccc2)cc2n1[C@@H](c1ccccc1)SC2	14.8 µM	1.9 µM	8.8 µM	2.2 µM	8.7 µM	37.4 µM	42.1 µM	30.9 µM	4.4 µM	32.4 µM	27.6 µM	8.7 µM
